Source: PubChem (Johns Hopkins Ion Channel Center)
Only some compounds are listed: those with a hit (about 3.7% of all), similar ones and a draw of the others.
KCNQ1 block: inhibitors of human KCNQ1 channel, primary screen, cell-based, thallium flux, high-throughput; Potassium voltage-gated channel subfamily KQT member 1 (Homo sapiens), P51787; CHO-K1 KCNQ1, FluxOR thallium flux fluorescence; hits give high values; B-score at 10 µM; hit rate 1.3% among 310,000;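 active means compounds whose thallium flux B-score, printed positive for inhibition, exceeds three library SD while starting fluorescence stays within three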;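 further: channel opened by potassium depolarization with thallium stimulus after 20 min compound exposure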
KCNK3 inh: human KCNK3 channel inhibitors, primary screen, CHO cells, FluxOR thallium flux, B-score; hit rate 0.84% among 340,000; Potassium channel subfamily K member 3 (Homo sapiens), O14649; FluxOR fluorescence; hits give low values; AID 602410, 2012; B-score at 10 µM;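 active means B-score under library mean minus 4 SD, starting fluorescence ratio at most library mean plus 5 SD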;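 further: more negative B-score means stronger inhibition of thallium flux through KCNK3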
KCNK9 block: KCNK9 potassium channel inhibitors, primary screen, HEK293 cells, thallium flux | Potassium channel subfamily K member 9 (Homo sapiens), Q9NPC2 | FluxOR thallium flux fluorescence; hits give low values | B-score at 10 µM | hit rate 1.2% among 310,000;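 active means ratio B-score over 3 SD below the library mean, with starting fluorescence within 5 SD of its mean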;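 further: negative B-score means less thallium flux so channel inhibition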
Kir21 inh: inhibitors of mouse Kir2.1 inward-rectifier potassium channel; HEK293-Kir2.1, FluxOR thallium flux fluorescence; hits give low values; B-score at 10 µM; hit rate 0.85% among 310,000; Inward rectifier potassium channel 2 (Mus musculus), P35561;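 active means fluorescence ratio B-score at or below minus 3 SD of library scores, with starting-brightness B-score within 2 SD, cut at about -4.2 in these data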;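 further: channel flux triggered by added potassium and thallium sulfate stimulus; B-score of peak minus minimum fluorescence over baseline after thallium stimulus; more negative B-score means stronger Kir2.1 block with less thallium influx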
Target sequence (P35561 whole entry, looked up): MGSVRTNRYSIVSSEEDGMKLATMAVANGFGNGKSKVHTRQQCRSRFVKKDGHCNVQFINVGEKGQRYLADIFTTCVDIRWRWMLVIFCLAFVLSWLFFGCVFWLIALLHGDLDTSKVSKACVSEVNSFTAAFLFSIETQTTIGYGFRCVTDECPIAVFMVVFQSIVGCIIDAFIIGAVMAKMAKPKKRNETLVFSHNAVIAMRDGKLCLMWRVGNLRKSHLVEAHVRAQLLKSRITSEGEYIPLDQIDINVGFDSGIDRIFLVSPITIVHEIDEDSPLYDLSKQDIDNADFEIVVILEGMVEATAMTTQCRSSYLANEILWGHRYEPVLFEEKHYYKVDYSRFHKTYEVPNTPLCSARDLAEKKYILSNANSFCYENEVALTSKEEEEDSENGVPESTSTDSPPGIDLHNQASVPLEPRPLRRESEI
hERG rescue: hERG rescue from dofetilide block, primary screen, cell-based, CHO-hERG, FluxOR thallium flux, dofetilide IC70; dofetilide IC70 present; activation (rescue from dofetilide block), less the hit threshold, % at 10 µM; hit rate 0.51% among 310,000; AID 1511, 2009;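 active means activation above the mean of controls blocked by dofetilide plus 5 SD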;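 further: thallium influx through hERG after potassium depolarization seen as dye fluorescence rise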
KCNQ1 pot: potentiators or activators of KCNQ1 channel, primary screen, cell-based, thallium flux, high-throughput; Potassium voltage-gated channel subfamily KQT member 1 (Homo sapiens), P51787; CHO-K1 KCNQ1, thallium flux FluxOR fluorescence; hits give high values; B-score at 10 µM; hit rate 0.35% among 310,000;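 active means fluorescence ratio B-score, a plate-corrected score, at least three library SD, with initial intensity B-score within 5 SD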
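Assay system: stable KCNQ1 CHO-K1 line; medium: assay buffer, equal DMSO in all wells; timing: 90 min dye loading and 20 min compound exposure, both at room temperature; technique: kinetic FluxOR thallium fluorescence, 10-s 1-Hz baseline, 110-s post-stimulus read; read-out basis: B score of baseline-normalized fluorescence ratio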
* hit, by the source's call.

Screening CC(C)(C)C1CCC(C(=O)OCC(=O)c2ccc[nH]2)CC1 (configuration not stated) returned KCNQ1 block inactive, KCNK3 inh inactive, KCNK9 block inactive, Kir21 inh -5.28*, hERG rescue -4.2 and KCNQ1 pot inactive.
Cc1cc(C)c(C#N)c(SCC(=O)N(C)C2CCCCC2)n1 was read as KCNQ1 block inactive, KCNK3 inh inactive, KCNK9 block inactive, Kir21 inh -0.22, hERG rescue -11.1 and KCNQ1 pot inactive.
Screening Cc1ccc(C)c(Oc2cc(NC(=O)CCCn3nc(C)c([N+](=O)[O-])c3C)cc([N+](=O)[O-])c2)c1 returned KCNQ1 block inactive, KCNK3 inh inactive, KCNK9 block -7.74*, Kir21 inh 0.8, hERG rescue -0.7 and KCNQ1 pot inactive.
O=C(COC(=O)c1nc(Cl)ccc1Cl)NC1CCS(=O)(=O)C1 (configuration not stated) was read as KCNQ1 block inactive, KCNK3 inh inactive, KCNK9 block inactive, Kir21 inh -1.17, hERG rescue -6.0 and KCNQ1 pot inactive.
CCCn1nc(NC(=O)COC)c2cc3cc(C)ccc3nc21 was read as KCNQ1 block inactive, KCNK3 inh inactive, KCNK9 block inactive, Kir21 inh 0.3, hERG rescue -5.7 and KCNQ1 pot inactive.
`CC(C)CC(C(=O)NC1CCCCC1)N(Cc1cccs1)C(=O)c1snc(C(N)=O)c1N` (configuration not stated) gave KCNQ1 block 8*, KCNK3 inh inactive, KCNK9 block inactive, Kir21 inh 0.55, hERG rescue -21.0 and KCNQ1 pot inactive.
`C=CCn1c(SCC(=O)Nc2ccc(C(=O)O)cc2)nnc1-c1cccnc1` gave KCNQ1 block inactive, KCNK3 inh inactive, KCNK9 block inactive, Kir21 inh -0.02, hERG rescue -6.7 and KCNQ1 pot inactive.
For COc1cccc(C2/C(=C(/O)c3ccc4c(c3)CC(C)O4)C(=O)C(=O)N2CC2CCCO2)c1 (configuration not stated) the results were KCNQ1 block inactive, KCNK3 inh inactive, KCNK9 block inactive, Kir21 inh 0.28, hERG rescue -6.3 and KCNQ1 pot inactive.
`Cc1ccccc1CSc1nc2ccccc2c(=O)n1C` gave KCNK3 inh inactive.
For COC(=O)C1=C(C)NC2=C(C(=O)CCC2)C1c1ccc(-c2ccsc2C(=O)OC)o1 (configuration not stated) the results were KCNQ1 block inactive, KCNK3 inh inactive, KCNK9 block inactive, Kir21 inh -1.49, hERG rescue 14.4* and KCNQ1 pot inactive.
`Cc1ccc(C2CC(c3ccc(Cl)cc3)=NNC2=O)cc1` (configuration not stated) gave KCNQ1 block inactive, KCNK3 inh inactive, KCNK9 block inactive, Kir21 inh 0.01, hERG rescue -5.4 and KCNQ1 pot inactive.
O=C1c2ccccc2C(Nc2ccc(S(=O)(=O)N3CCCCCC3)cc2)N1Cc1ccco1 (configuration not stated) was read as KCNQ1 block inactive, KCNK3 inh -8.71*, KCNK9 block inactive, Kir21 inh 0.01, hERG rescue -15.0 and KCNQ1 pot inactive.
`CCOc1cc(CNCCSc2nnnn2C)cc(Br)c1OCc1ccccc1` gave KCNQ1 block inactive, KCNK3 inh inactive, KCNK9 block inactive, Kir21 inh -1.66, hERG rescue -21.2 and KCNQ1 pot inactive.
Screening CC(C)(/C=N/NC(=O)CSCc1ccc(Cl)cc1)CCC#N returned KCNQ1 block inactive, KCNK3 inh inactive, KCNK9 block inactive, Kir21 inh -1.13, hERG rescue 5.1* and KCNQ1 pot inactive.
`CN1CCN(c2ncc(CN3C(=O)c4ccccc4C3=O)s2)CC1` gave KCNQ1 block inactive, KCNK3 inh inactive, KCNK9 block inactive, Kir21 inh -0.79, hERG rescue 5.9* and KCNQ1 pot inactive.
COc1cc(C(=O)c2nccc3cc(OC)c(OC)cc23)c([N+](=O)[O-])cc1OC was read as KCNQ1 block inactive, KCNK3 inh inactive, KCNK9 block inactive, Kir21 inh 1.69, hERG rescue 5.9* and KCNQ1 pot inactive.
`CC(CCc1ccccc1)NC(=O)Cc1cccs1` (configuration not stated) gave KCNQ1 block inactive, KCNK3 inh inactive, KCNK9 block inactive, Kir21 inh -0.01, hERG rescue 3.5 and KCNQ1 pot inactive.
`Cc1ccc(F)c(NC(=O)c2ccc(Cn3cc(Cl)cn3)cc2)c1` gave KCNQ1 block inactive, KCNK3 inh inactive, KCNK9 block inactive, Kir21 inh 0.09, hERG rescue -9.6 and KCNQ1 pot inactive.
Cc1ccc(S(=O)(=O)Nc2ccc3c(c2)C(=O)N([C@H](C)CO)C[C@H](C)[C@@H](CN(C)Cc2ccccc2)O3)cc1 was read as KCNK3 inh -10*.
Screening Cc1ccc(S(=O)(=O)N(CC(=O)Nc2cccc(N(C)S(C)(=O)=O)c2)c2ccc(Cl)c(Cl)c2)cc1 returned KCNQ1 block 10*, KCNK3 inh inactive, KCNK9 block inactive, Kir21 inh 1.28, hERG rescue -3.6 and KCNQ1 pot inactive.
`CC(C)C[C@H]1C(=O)N2CCC[C@H]2[C@]2(O)O[C@](NC(=O)[C@@H]3C=C4c5cccc6[nH]c(Br)c(c56)CC4N(C)C3)(C(C)C)C(=O)N12` (some centres not stated) gave KCNQ1 block 6*, KCNK3 inh inactive, KCNK9 block inactive, Kir21 inh 1.65, hERG rescue -9.6 and KCNQ1 pot inactive.
`O=C(Nc1cccc([N+](=O)[O-])c1)NN1CCCCCC1` gave KCNK3 inh inactive.
COc1ccc(-c2nnc(-c3ccccc3O)o2)cc1 was read as KCNQ1 block inactive, KCNK3 inh inactive, KCNK9 block inactive, Kir21 inh 0.26, hERG rescue 5.1* and KCNQ1 pot inactive.
Screening C=CCNCCOCCOc1ccc(Cl)cc1C(C)(C)C returned KCNQ1 block inactive, KCNK3 inh inactive, KCNK9 block inactive, Kir21 inh -10.9*, hERG rescue -9.6 and KCNQ1 pot inactive.
Screening C[C@H]1CN=C(N(C)C)N1CCc1ccc(F)cc1 returned KCNK3 inh inactive.
